The record followed here is ChEMBL document CHEMBL1124043, “Pyrido[2,1-b]quinazolinecarboxamide derivatives as platelet activating factor antagonists” (J Med Chem, 1988).

Series [1] deals with Platelet-activating factor receptor (Canis familiaris). In words: Percent inhibition of binding of platelet activating factor (PAF) to dog platelets using [3H]PAF as radioligand at a concentration of 1 uM. Particulars: Canis lupus familiaris.
The species entered for a further series is Cavia porcellus. The series is described as follows: Relative rate of hydrolysis in guinea pig whole liver homogenates. The class given is ADME. Put shortly: (§1)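 Whole liver homogenate, equivalent to 21 mg fresh liver, in 40 mM potassium phosphate pH 7.4 with 0.4 mM substrate, final volume 1.0 mL. Incubated 10 min at 37 °C, then quenched with acetonitrile-methanol (9:1). Amine product measured in the supernatant by HPLC. Unincubated and no-substrate controls run in parallel. Rate expressed as nmol formed/10 min per 21 mg liver.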

The species named for another series is Canis familiaris. The series is described as follows: Relative rate of hydrolysis in dog whole liver homogenates. Type of series: ADME, Canis lupus familiaris. Put shortly: as §1
Series [2] can be described thus: Relative rate of hydrolysis in squirrel monkey whole liver homogenates. Particulars: saimiri, tissue homogenate. Type of series: ADME, tissue-based. Put shortly: as §1

SMILES strings stand for the structures.

On to `CC(C)c1ccc2nc3ccc(C(=O)NCCCCCCCc4cccnc4)cn3c(=O)c2c1`, for which the inhibition in series [1] is 19%.
`CC(C)c1ccc2nc3ccc(C(=O)NC(C)(C)CCCc4cccnc4)cn3c(=O)c2c1` showed a Relative rate in the series filed under Cavia porcellus of less than 0.01.
For the compound `CC(CCCc1cccnc1)NC(=O)c1ccc2nc3ccc(C(C)C)cc3c(=O)n2c1` (racemic), the Relative rate is 0.35 in the series listed under Cavia porcellus, 1.9 in the series filed under Canis familiaris and 0.49 in series [2].
The like results for `CC(C)c1ccc2nc3ccc(C(=O)N[C@@H](C)CCCc4cccnc4)cn3c(=O)c2c1` were, in that order, 0.5, 1.9 and 0.26.
The like results for `CC(C)c1ccc2nc3ccc(C(=O)N[C@H](C)CCCc4cccnc4)cn3c(=O)c2c1` were, in that order, 0.063, less than 0.01 and less than 0.01.
In turn, `Cc1cc2nc3ccc(C(=O)NCCCCc4ccccc4)cn3c(=O)c2cc1C` registered an inhibition in series [1] of 4%.
The compound `CC(C)c1ccc2nc3ccc(S(=O)(=O)NCCCCc4cccnc4)cn3c(=O)c2c1` came in with an inhibition in series [1] of 7%.
For the compound `CC(C)c1ccc2nc3ccc(C(=O)NCCCc4cccnc4)cn3c(=O)c2c1`, the inhibition in series [1] turned out to be 5%.
In the case of `CC(C)c1ccc2nc3ccc(CCCCCCc4cccnc4)cn3c(=O)c2c1`, in series [1], the inhibition was determined as 15%.
Turning to `CC(C)c1ccc2nc3ccc(C(=O)NCCCCc4cccnc4)cn3c(=O)c2c1`, in the series listed under Cavia porcellus, the Relative rate was found to be 1.
With `CC(C)c1ccc2nc3ccc(CNCCCCc4cccnc4)cn3c(=O)c2c1`, the inhibition in series [1] came to 15%.
Turning to `CC(C)c1ccc2nc3ccc(C(=O)NCCCCCc4cccnc4)cn3c(=O)c2c1`, the inhibition in series [1] came to 9%.
In turn, `Cc1cc2nc3ccc(C(=O)NCCCCc4ccc[n+](C)c4)cn3c(=O)c2cc1C` yielded an inhibition in series [1] of 0%.
Compound `Cc1cc2nc3ccc(C(=O)NCCCCc4cnc[n+](C)c4)cn3c(=O)c2cc1C` returned an inhibition in series [1] of 0%.

By inhibition is commonly meant the relative decrease from the control value, in per cent.
